# SUMO1 PPI mod – modulators of human SUMO1-mediated protein-protein interactions. P63165. SUMO1 binding to a labelled peptide, TR-FRET, 1 h. inhibition, % at 20 µM. 0.33% of 360,000 active. AID 602429; in the data active = inhibition above about 37%
# Target sequence (P63165 whole entry, looked up): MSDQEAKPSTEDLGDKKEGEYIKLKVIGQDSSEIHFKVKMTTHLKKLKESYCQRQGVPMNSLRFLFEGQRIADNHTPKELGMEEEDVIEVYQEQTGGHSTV
# LMPTP inh – blocks human LMPTP phosphatase. inhibition, % at 20 µM. 0.22% of 360,000 active. recombinant LMPTP-A, OMFP fluorogenic substrate, fluorescence intensity. P24666;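 active = compounds that cut the enzyme signal by at least half of the control window in the single-dose screen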;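 also: plate controls were DMSO wells with enzyme plus substrate for no effect and substrate without enzyme for full effect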
# Target sequence (P24666 whole entry, looked up): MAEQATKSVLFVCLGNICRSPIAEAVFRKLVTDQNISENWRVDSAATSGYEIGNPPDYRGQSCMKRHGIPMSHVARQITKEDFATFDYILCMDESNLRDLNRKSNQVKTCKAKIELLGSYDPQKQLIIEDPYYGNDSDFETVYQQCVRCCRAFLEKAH
#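 Buffer or medium: Bis-Tris pH 6.0, DTT, detergent; Assay system: LMPTP-A enzyme; Quantity: 0.625 nM enzyme; Detection: endpoint fluorescence intensity; Times: 50 min dark incubation at room temperature; Controls: substrate-only low control, DMSO enzyme-plus-substrate high control; Doses: single 20 µM dose; Read-out: percent inhibition versus substrate-only and uninhibited controls; Reagent: 400 µM OMFP.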
# STEP block – blocks human striatal-enriched tyrosine phosphatase | inhibition, % at 20 µM | recombinant STEP, OMFP fluorogenic substrate, fluorescence | 0.25% of 360,000 active;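 active = inhibition at 20 µM, scaled per plate between control wells, above about 37%, limit read from the data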;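 also: 0% = DMSO with enzyme and substrate and 100% = substrate only without enzyme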
#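 Material: STEP (striatal-enriched tyrosine phosphatase) enzyme, cell-free; Compound dosing: 20 µM single dose in 1% DMSO; Technique: fluorescence read at 480 nm ex / 540 nm em; Times: reaction 20 min, ambient temperature; Medium: 50 mM Bis-Tris pH 6.0 with 2.5 mM DTT and 0.005% Tween 20; Also added: OMFP at 25 µM.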
# Scp1 inh – Scp-1 (human) phosphatase inhibition. Q9GZU7. Recombinant Scp1, phosphopeptide, malachite green phosphate absorbance. inhibition, % at 20 µM. 0.88% of 340,000 active;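 active = inhibition above about 50% at 20 µM, limit read from the data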;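 also: plate controls were DMSO wells with enzyme for no effect and wells lacking enzyme for full effect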
# Target sequence (Q9GZU7 76-261 limits assumed): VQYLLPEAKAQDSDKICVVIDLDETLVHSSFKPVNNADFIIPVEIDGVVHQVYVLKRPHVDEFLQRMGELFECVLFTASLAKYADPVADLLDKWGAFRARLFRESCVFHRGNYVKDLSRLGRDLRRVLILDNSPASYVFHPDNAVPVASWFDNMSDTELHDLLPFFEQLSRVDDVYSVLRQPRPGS
#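 System: SCP-1 catalytic domain; Reagent: Phospho 17-mer peptide substrate; Doses: one concentration, 20 µM, with 1.0% DMSO; Incubation: 45 min room-temperature reaction, 5 min colour, 30 min stabiliser; Signal: Phosphate-binding colour reagent, absorbance read at 630 nm.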
# DNMT1 block – inhibitors of human DNMT1 | 0.83% of 360,000 active | P26358 | DNMT1 molecular beacon, Hinp1I cleavage, fluorescence | inhibition (reported as % activation of signal), % at 10 µM; in the data active = inhibition above about 50%
# DNMT1 interf DR – shows spectral interference in the DNMT1 beacon assay | shares compounds with DNMT1 block | molecular beacon fluorescence, spectral interference counter-screen | 200 tested, under 10 active | IC50, µM | AID 602382; call rule not given here
# DNMT1 inh conf – confirmation of human DNMT1 inhibitors. shares compounds with DNMT1 block. DNMT1 molecular beacon HinP1I cleavage, fluorescence. inhibition, % at 10 µM. 8% of 2,300 active. AID 602385;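 active = average inhibition of at least 30% in the single-concentration confirmation test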
# DNMT1 interf – counter-screen for DNMT1 inhibitors: spectral interference. shares compounds with DNMT1 block. DNMT1 molecular beacon spectral interference counterscreen, fluorescence 485/520. activation (fluorescence interference), % at 10 µM. 1% of 2,300 active;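 active = activation of at least 30% at 10 µM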;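 also: DNMT1 catalytic domain with a HinP1I cleavage step and a FAM/dabcyl DNA beacon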
# An asterisk follows results filed as active; . = no result given; + = active, no number. This is a sample that favours compounds with a hit; in the whole collection about 1.7% have one here.
SMILES,SUMO1 PPI mod,LMPTP inh,STEP block,Scp1 inh,DNMT1 block,DNMT1 inh conf,DNMT1 interf,others
Cc1cc(=O)oc2cc(NC(=O)c3cccc(Br)c3)ccc12,-5,27,26,49,51*,2,0,
Cc1nn(CC(=O)Nc2ccc3c(c2)nc2n3CCN(C3CCCCC3)C2)c(=O)c2ccccc12,1,25,3,-7,80*,0,1,
O=S(=O)(c1ccc2c(c1)CCN2)N1CCOCC1,-1,1,0,-1,102*,3,5,
O=S1(=O)CC(N2CCN(CC3CC3)CC2)CN1Cc1ccccc1 (configuration not stated),1,-1,0,.,0,.,.,
CCN(CC)S(=O)(=O)c1cc(NC(=O)CO/N=C(\N)c2ccccc2Cl)ccc1C,-1,0,0,0,0,.,.,
Brc1ccc(C2=Nn3c(nnc3-c3cccnc3)SC2)s1,-8,38,36,4,62*,0,-5,
O=C(Nc1ccc(NC(=O)c2sc3ccccc3c2Cl)cc1Cl)c1ccco1,-1,-2,5,-2,75*,0,-2,
Cc1ccc(NC(=O)C(=O)NN)cc1,5,-2,-3,-4,75*,3,-1,
CCCS(=O)(=O)Nc1ccc(Nc2c3ccccc3nc3ccccc23)c(OC)c1,-26,34,7,2,12,.,.,
N/C(CSc1ccc(Cl)cc1)=N\S(=O)(=O)c1ccc(Cl)cc1,4,1,-3,-13,73*,6,3,
COC(=O)/C=c1/sc2nc3ccccc3n2c1=O,-7,1,14,-6,1,.,.,
Cc1ccc(/C=N/NC(=O)c2ccc(NC(=O)c3ccc(Cl)cc3)cc2)o1,4,41,3,3,27,.,.,
O=C(CCC1CC(=O)Nc2ccccc21)NCc1ccccc1 (configuration not stated),-1,1,-1,-4,-4,.,.,
NC(=S)NN=Cc1ccc(-c2ccc(S(=O)(=O)Nc3ncccn3)cc2)o1,33,13,3,3,89*,12,-3,
Cc1[nH][nH]c(=O)c1C(c1ccc(-c2ccccc2C(=O)O)o1)c1c(C)[nH][nH]c1=O,8,2,11,42,75*,-2,-2,
O=C1Nc2c(Cl)cc(Cl)cc2C1=O,-5,0,2,-2,60*,16,-13,DNMT1 interf DR=>99
O=C(NCc1cccs1)c1ccc2sc([C@H]3C[C@H](O)[C@@H](CO)O3)nc2c1,4,-3,-2,.,-2,.,.,
O=C(O)c1cc2ccccc2cn1,1,14,3,3,4,.,.,
Clc1ccc(Oc2ncnc3oc(-c4ccccc4)cc23)cc1,12,0,3,-3,56*,2,4,
CCOc1ccc(-c2nn(-c3ccccc3)cc2/C=C2\SC(=S)N(Cc3ccco3)C2=O)cc1,1,0,5,1,14,.,.,
C=CCNc1oc(C2CCCC2)nc1C#N,-2,-1,-1,-11,1,.,.,
O=C(NCc1ccco1)c1ccc([N+](=O)[O-])o1,-23,9,-2,59*,67*,3,3,
Cc1ccc(NC(=O)COC(=O)Cn2c(C)csc2=O)c([N+](=O)[O-])c1,-20,2,-1,-3,51*,5,2,
O=C1NC(=S)S/C1=C\c1ccc(SCc2ccccc2)o1,7,7,12,31,82*,10,1,
O=C(NN1C(=O)C2CC=C(Cl)CC2C1=O)c1ccncc1 (configuration not stated),9,-2,4,16,58*,1,1,
SMILES,SUMO1 PPI mod,LMPTP inh,STEP block,Scp1 inh,DNMT1 block,DNMT1 inh conf,DNMT1 interf,others
Cc1ccccc1N(C)S(=O)(=O)c1nnc(NC(=O)c2ccco2)s1,19,13,1,27,54*,3,1,
COc1cccc(N=Nc2ccc(O)c3ncccc23)c1,-10,3,2,-10,-8,.,.,
COc1ccc(C(=O)NCCCNC(=O)c2ccccn2)cc1Br,2,0,-2,-6,0,.,.,
CCOC(=O)C1=CCN(S(=O)(=O)c2ccccc2C)C1c1ccc(Cl)c(Cl)c1 (configuration not stated),2,2,-1,.,-8,.,.,
COc1ccccc1CCc1nnc(N)s1,5,-2,3,1,81*,1,2,
O=C(Nc1nnc(-c2ccccc2)s1)c1ccc(F)cc1,-2,-1,-1,-2,72*,2,1,
COc1ccc(N=C2NC(=O)/C(=C\C=C\c3ccco3)S2)cc1,24,32,6,25,80*,3,-4,
Cc1cccc(-n2cnc(C(=O)N/N=C\c3ccc(Br)cc3)c2)n1,0,1,3,-2,52*,2,-2,
COc1ccc(/C=N/NC(=O)c2nc(Cl)c(Cl)c(N)c2Cl)cc1COc1ccc(F)cc1F,2,3,3,13,53*,9,0,
COc1ccccc1C1=NC(c2ccc(F)cc2)N=C1C (configuration not stated),1,0,1,-2,74*,3,2,
CCOC(=O)c1c2ccc(OCC(=O)N/N=C/c3ccc(C)cc3)cc2n2ccccc12,3,2,2,6,72*,5,-2,
CC1CC(NC(=O)N(C)C)N(C)C(=O)N1 (configuration not stated),0,-1,-5,0,66*,4,7,
COCCOC(=O)c1[nH]c2c(c1C)C(=O)CC(c1ccccc1)C2 (configuration not stated),0,0,2,-2,0,.,.,
CC1CC(C)CN(C(=O)c2cccc(N3C(=O)c4ccccc4C3=O)c2)C1 (configuration not stated),-14,0,2,-1,4,.,.,
Cc1ccc(-c2nn(-c3ccc(F)cc3)cc2C(=O)N(C)CC(=O)Nc2ccc(N3CCOCC3)cc2)cc1,4,2,-1,-1,-8,.,.,
CN(CC(=O)Nc1c(Cl)cccc1Cl)C(=O)c1sccc1-c1ccccc1,3,0,0,-7,-2,.,.,
CC(C)C[C@H]1CNC(=O)C(=O)N1C[C@H](Cc1ccc(O)cc1)NC(=O)CC12CC3CC(CC(C3)C1)C2,3,-1,.,.,.,.,.,
CCc1nc(NCc2cccs2)c2nnn(Cc3ccccc3)c2n1,1,-3,4,.,67*,0,4,

# Screening data from PubChem BioAssay.
